We go through 90 compounds from PubChem BioAssay AID1040 (The Scripps Research Institute Molecular Screening Center, 2008).

Several values for one entry are separate records, joined by “and”; a condition that tells them apart may be missing. Equal values may be shown once. Out of some 200,000 compounds screened, about 2,000 (1%) were called active.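 Rule for the calls: active = inhibition above the campaign mean inhibition of all tested compounds plus 3 SD (cut at about 20% in these data); inactive = the rest.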 For the sample, actives were picked, then their nearest neighbours and some compounds at random.

Sequence of Neuropeptide Y receptor type 1 (Homo sapiens) (P25929 whole entry, looked up): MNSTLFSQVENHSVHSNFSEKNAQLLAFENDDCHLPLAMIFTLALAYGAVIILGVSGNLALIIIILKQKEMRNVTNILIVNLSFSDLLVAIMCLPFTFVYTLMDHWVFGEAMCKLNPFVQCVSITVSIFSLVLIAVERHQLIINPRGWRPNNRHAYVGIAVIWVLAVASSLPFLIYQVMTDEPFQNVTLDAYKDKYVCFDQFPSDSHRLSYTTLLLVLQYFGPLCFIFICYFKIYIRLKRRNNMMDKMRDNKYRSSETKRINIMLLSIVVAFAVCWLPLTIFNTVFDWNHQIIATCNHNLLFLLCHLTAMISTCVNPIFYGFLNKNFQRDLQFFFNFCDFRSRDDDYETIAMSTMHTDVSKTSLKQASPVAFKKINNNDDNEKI

In the test the target is Neuropeptide Y receptor type 1 (Homo sapiens) (UniProt P25929). Kind of test: blockers of human neuropeptide Y Y1 receptor – cell-based, primary screen (AID 1040).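 Note: 0% = DMSO wells given NPY plus isoproterenol and 100% = isoproterenol alone without NPY.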 The note with it: HEK293-CNG Y1 cells, membrane potential fluorescence; at 3.6 µM; hits give high values; NPY at EC95, then isoproterenol. Summed up:
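Material: HEK293 cells co-expressing NPY Y1 receptor and cyclic-nucleotide gated channel. Timing: compound incubation 1 h at room temperature, readout 45 min post-stimulation. Signal: fluorescence, membrane potential probe.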
Broadly, the inhibition is the relative decrease from the control value, in per cent. With `Cc1cccc(-c2ncc(CN3CCC(CO)(CCCc4ccccc4)CC3)cn2)c1`, the inhibition is 4.93% (inactive).

For `CC(Oc1ccc2ccccc2c1)C(=O)NNC(=S)NC(=O)c1ccco1` (stereo not given), the inhibition is 21.9% (active).

In the case of `CCC1CCCCN1C(=O)CSc1nc2c(c(=O)n(C)c(=O)n2C)n1C` (stereo not given), the inhibition was 4.16% (inactive).

Consider `CC(=O)c1cc(-c2ccccc2)n(CCC(=O)NC2CCCCCC2)c1C`, for which the inhibition is 2.33% (inactive).

Consider `COc1ccc(C2Nc3ccccc3C(=O)N2Cc2ccccc2)cc1Cn1nnc2ccccc21` (stereo not given), for which the inhibition is 27.9% (active).

In the case of `Cc1ccc2nc(-c3ccccn3)cc(C(=O)Nc3ccc4c(c3)OCO4)c2c1`, the inhibition was 31.6% (active).

Consider `Cc1ccc(C(=O)N/C(=C/c2ccc(-c3cccc([N+](=O)[O-])c3)o2)C(=O)NCCCN(C)C)cc1`, for which the inhibition was 27.8% (active).

As to `S=c1[nH]nc(Nc2ccccc2)s1`, the inhibition is 7.84% (inactive).

Turning to `CCN1CCN(c2c(Cl)cccc2NC(=O)c2ccc(Br)o2)CC1`, the inhibition was 23.8% (active).

Turning to `CCn1ccnc1CN1CCCC(C(=O)c2ccc3c4c(cccc24)CC3)C1` (stereo not given), the inhibition was 3.36% (inactive).

Regarding `C=CCOC(=O)C1=C(C)OC(N)=C(C#N)C1c1ccc(F)cc1` (stereo not given), the inhibition was -1.17% (inactive).

On to `COc1ccc(CCNC2=C(Cl)C(=O)N(Cc3ccccc3)C2=O)cc1OC`, for which the inhibition is -3.95% (inactive).

Consider `CCc1cc2c(NC3CCCC3)ncnc2s1`, for which the inhibition is -1.37% (inactive).

Turning to `O=C(CC1NCCNC1=O)Nc1cc(Cl)cc(Cl)c1` (stereo not given), the inhibition is 0.62% (inactive).

In the case of `CN(C)CCSc1nc(N)c2c3c(sc2n1)COC(C)(C)C3`, the inhibition was 1.6% (inactive).

`O=C(c1cc(-c2ccccc2O)on1)N1CCCC1`: the inhibition is -3.05% (inactive).

As to `CC1(C)C=C2[C@H]3CC[C@@H]4[C@@]5(C)CCC(=O)C(C)(C)[C@@H]5CC[C@@]4(C)[C@]3(C)CC[C@@]2(C(=O)O)CC1`, the inhibition is 2.69% (inactive).

Regarding `O=C(O)/C=C/c1cn(Cc2ccccc2)nc1-c1cccs1`, the inhibition is 20.8% (active).

Consider `CCc1ccc(CNC(=O)C2CCCN(c3nc4ccccc4o3)C2)cc1` (stereo not given), for which the inhibition is 26.4% (active).

With `O=C(NC(c1ccccc1)c1ccccc1)N1CCN(CCO)CC1`, the inhibition is 3.34% (inactive).

Consider `O=C1NC(=Nc2ccc(Cl)cc2)SC1Cc1cccc(Cl)c1Cl` (stereo not given), for which the inhibition is -1.29% (inactive).

Take `Cc1ccc(C(C(=O)NCc2ccco2)N(CC2CCCO2)C(=O)Cn2nnc3ccccc32)cc1` (stereo not given): the inhibition is 2.99% (inactive).

With `COc1ccc(-c2nnc(SCC(=O)c3ccc4c(c3)OCCO4)o2)cc1`, the inhibition was -4.74% (inactive).

In the case of `C/C=C/c1ccc(OCC(O)CN2CCCCCCC2)c(OC)c1` (stereo not given), the inhibition was 16.4% (inactive).

Consider `Cc1nc(-c2ccccc2)sc1C(=O)/C=C/c1ccccc1`, for which the inhibition was 21.8% (active).

Regarding `O=C(Nc1ccccc1Cl)c1ccc2nsnc2c1`, the inhibition was 0.69% (inactive).

`Cc1occc1C(=O)N1CCCc2ccccc21`: the inhibition was 1.99% (inactive).

Take `Oc1ccccc1C=NC1CCCCC1N=Cc1ccccc1O` (stereo not given): the inhibition is 4.16% (inactive).

Consider `Cc1ccc(Cn2c(NC(=O)c3ccco3)nc3ccccc32)cc1`, for which the inhibition is 24.1% (active).

With `CCCOC(=O)c1[nH]c2c(c1C)C(=O)CC(c1cc(OC)c(OC)c(OC)c1)C2` (stereo not given), the inhibition was -8.2% (inactive).

Consider `CCNC(=O)COC(=O)/C=C/c1c(C)nn(Cc2cccc(OC)c2)c1Cl`, for which the inhibition is 9.4% (inactive).

Consider `CC(Nc1nc(N2CCN(CCO)CC2)nc2ccccc12)c1ccccc1` (stereo not given), for which the inhibition is 22.2% (active).

Regarding `Cc1noc(C)c1C(=O)N(CC(=O)NC1CCCC1)Cc1ccccc1F`, the inhibition was 1.99% (inactive).

On to `COc1ccc(-n2cnc3cc(NCc4ccco4)ccc32)cc1`, for which the inhibition is -4.2% (inactive).

Take `O=C(/C=C/c1ccc(OCc2c(F)cccc2Cl)cc1)N1CCOCC1`: the inhibition was 5.45% (inactive).

`Cc1ccc(NC(=O)C(=O)NCC2CCN(C(=O)c3cccc([N+](=O)[O-])c3)CC2)cc1`: the inhibition was -1.84% (inactive).

For `COc1ccc(CS(=O)/C(Cl)=C(/Cl)C(=O)Nc2ccc(OC)nc2)cc1` (stereo not given), the inhibition is 11.2% (inactive).

For the compound `COc1ccccc1NC(=O)CCCc1c[nH]c2ccccc12`, the inhibition is 11.1% (inactive).

Turning to `COc1ccc2c(c1)C(C)=CC(C)(C)N2C(=O)Nc1ccccc1`, the inhibition was 13.7% (inactive).

On to `COc1ccc(C(=O)NC(Cc2ccc(OC(=O)c3ccc(OC)cc3)cc2)C(=O)O)cc1` (stereo not given), for which the inhibition was 3.87% (inactive).

Regarding `CC(=O)c1ccc(N2CCN(S(=O)(=O)c3c(C)[nH]c(=O)[nH]c3=O)CC2)cc1`, the inhibition was -3.11% (inactive).

As to `CCCCC(=O)Nc1nc(C)c(-c2csc(Nc3ccc(Cl)cc3)n2)s1`, the inhibition was 4.16% (inactive).

For the compound `CCCn1c(C(O)c2cc(OC)ccc2OC)nc2ccccc21` (stereo not given), the inhibition is 6.38% (inactive).

`O=C(Nc1cccc(Cl)c1)Nc1ccccc1NS(=O)(=O)c1cccs1`: the inhibition is -7.2% (inactive).

On to `O=C(COc1nc2ccccc2nc1N1CCOCC1)NCC(F)(F)F`, for which the inhibition is 3.34% (inactive).

On to `CCS(=O)(=O)Nc1ccc(C2=NN(C(C)=O)C(c3cccs3)C2)cc1` (stereo not given), for which the inhibition was -0.01% (inactive).

As for `CN(C)S(=O)(=O)c1cc(NC(=O)CN2C(=O)NC3(CCCc4ccccc43)C2=O)ccc1Cl` (stereo not given), the inhibition was -4.16% (inactive).

On to `O=C(CN1C(=O)/C(=C\c2ccc(C(F)(F)F)cc2)Sc2ccccc21)NCc1ccco1`, for which the inhibition is 10.7% (inactive).

Regarding `CO/N=C/c1cn(-c2ccc(Cl)cc2)nn1`, the inhibition was -3.05% (inactive).

For `Cc1ccc(C(=O)N2CCCC(c3ccccc3)=N2)cc1`, the inhibition was 0.71% (inactive).

As to `O=C(O)c1ccc(/C=N/NC(=S)NCc2ccccc2)cc1`, the inhibition is 4.72% (inactive).

Turning to `O=C(NCC1CCCO1)c1ccc2ccccc2n1` (stereo not given), the inhibition is 2.64% (inactive).

For `COc1ccccc1CNC(=O)c1cc(=O)c2ccccc2o1`, the inhibition was -4.58% (inactive).

In the case of `CC(NC(=O)COC(=O)c1ccc(Cl)cc1O)c1ccc(F)cc1` (stereo not given), the inhibition was -0.49% (inactive).

On to `CC(C)C(=O)Nc1oc(-c2ccccc2)cc1C#N`, for which the inhibition was 3.99% (inactive).

Turning to `O=C(O)/C=C/c1cn(-c2ccccc2)nc1-c1cccs1`, the inhibition is 3.05% (inactive).

Turning to `CCOC(=O)C1CCN(C(=O)/C=C/c2cc(OC)c(OC)c(OC)c2)CC1`, the inhibition is -1.4% (inactive).

As to `CCCOc1ccc(C(=O)NCCc2ccccc2)cc1`, the inhibition was 4.6% (inactive).

Turning to `Cc1c(/C=N\NC(=O)c2cc3ccccc3o2)c2ccccc2n1C`, the inhibition was 8.68% (inactive).

Regarding `O=S(=O)(NCc1ccccc1)c1ccc(S(=O)(=O)N2CCCC2)cc1`, the inhibition was 1% (inactive).

Regarding `Cc1ccc(S(=O)(=O)NCCSc2ccccc2)cc1[N+](=O)[O-]`, the inhibition is 20.1% (inactive).

Regarding `O=C(CSc1nnnn1C1CCCC1)Nc1ccc2c(c1)OCCO2`, the inhibition is 22.9% (active).

With `CC(=O)N(CCCN(C)C)c1nc2ccc(C)cc2s1`, the inhibition is -0.43% (inactive).

For the compound `CCCCn1c(CN2CCN(CCO)CC2)nc2ccccc21`, the inhibition is 6.52% (inactive).

As to `COc1ccc(CCN(C(=O)COc2ccccc2)c2nc(-c3ccccc3)cs2)cc1OC`, the inhibition was 37.1% (active).

In the case of `CCCn1nc(C(=O)N2CCCc3ccccc32)c2ccccc2c1=O`, the inhibition was 3.23% (inactive).

For the compound `O=C(C1CCCN1S(=O)(=O)c1ccc(Br)cc1)N1CCOCC1` (stereo not given), the inhibition was -0.15% (inactive).

As to `CCOC(=O)c1c(NC(=O)C2CC=CCC2C(=O)O)sc(C)c1CC` (stereo not given), the inhibition is 6.42% (inactive).

With `CC(=O)c1nn(-c2cccc(Br)c2)cc1C(=O)c1cccc2ccccc12`, the inhibition was -2.46% (inactive).

As to `NC(N)=N/N=C/c1ccc(OCc2ccc(Cl)cc2Cl)cc1`, the inhibition was 22.1% (active).

Regarding `CCOC(=O)C1CCN(CCC(=O)Nc2cccc(C)c2)CC1`, the inhibition is -5.31% (inactive).

For the compound `CN1CCN(c2ccc(NC(=O)c3ccc4c(c3)OCCO4)cc2Cl)CC1`, the inhibition is 12% (inactive).

On to `CCCCCCCCn1c2c(c(=N)c3c1CCC3)CCCC2`, for which the inhibition was 81.5% (active).

Turning to `O=C(O)/C(=C/c1cccnc1)NC(=O)c1ccccc1`, the inhibition was -1.58% (inactive).

For the compound `CC1(C)C2CC=C(/C=N/NC(=O)C3CC3)C1C2` (stereo not given), the inhibition was 4.14% (inactive).

As to `O=C(/C=C/c1ccco1)Nc1cccc(-c2nc3ccccc3[nH]2)c1`, the inhibition is 20.3% (active).

For the compound `C(=C\c1ccccc1)/CSc1nnc(-c2cccnc2)n1Cc1ccco1`, the inhibition is 9.54% (inactive).

Regarding `CC(C)CNC(=O)COC(=O)c1ccccc1OCC(=O)Nc1ccc(Br)cc1`, the inhibition is 3.51% (inactive).

Regarding `Cc1ccc(C(=O)C[n+]2cc(-c3ccccc3)n3c2CCCCC3)cc1`, the inhibition was 30.8% (active) and 55.8% (active).

On to `Cc1ccc2cc(CN(c3ccc(C)c(C)c3)S(C)(=O)=O)c(=O)[nH]c2c1`, for which the inhibition was -0.43% (inactive).

In the case of `COc1ccc(-c2[nH]nc(-c3ccccc3)c2-c2nc3ccccc3[nH]2)cc1`, the inhibition is 20.3% (active).

`CC(=O)Nc1ccc(/C(C)=N/NC(=O)CN(c2ccccc2Br)S(C)(=O)=O)cc1`: the inhibition was -2.53% (inactive).

In the case of `CCCOc1ccc(N/C=C/C(=O)C(C)(C)C)cc1`, the inhibition is -0.02% (inactive).

Take `O=C(CC(Cc1ccccc1)C(=O)O)NCCc1ccc2c(c1)OCO2` (stereo not given): the inhibition was 8.49% (inactive).

On to `CC(=O)N(CC1CCCO1)C1(C(=O)NC2CCCC2)CCCCC1` (stereo not given), for which the inhibition is 1.44% (inactive).

Take `COc1ccc(C(CC(=O)O)NC(=O)Cc2ccccc2)cc1` (stereo not given): the inhibition is -4.05% (inactive).

Consider `O=C(CC1CCCCC1)NCc1ccc(F)cc1`, for which the inhibition was -0.26% (inactive).

For `O=C(O)CSc1nccn1-c1cccc(Cl)c1`, the inhibition was 7.38% (inactive).

For the compound `O=[N+]([O-])c1ccc(N2CCN(S(=O)(=O)c3ccccc3)CC2)cc1N1CCc2ccccc2C1`, the inhibition is 4.34% (inactive).

For the compound `O=C(CN1CCN(CC(=O)Nc2ccc3c(c2)OCO3)CC1)Nc1ccc(F)cc1`, the inhibition was -3.14% (inactive).
